Results on one molecule are retold here after ChEMBL document CHEMBL1649438, “Activities of ceftobiprole and other cephalosporins against extracellular and intracellular (THP-1 macrophages and keratinocytes) forms of methicillin-susceptible and methicillin-resistant Staphylococcus aureus” (Antimicrob Agents Chemother, 2009).

Broadly, the IC50 is the point on the concentration scale where inhibition reaches its midpoint.

In brackets after ≈: the same amount, converted by molar mass.

The subject of assay [1] is Staphylococcus aureus. Kind of assay: Antimicrobial activity against Panton-valentine leucocidin-positive community-acquired methicillin-resistant Staphylococcus aureus STA 228 infected in human THP-1 cells assessed as bacterial count per mg of cell protein at low extracellular compound concentration after 24 hrs. The format is functional. In a few lines:
(§1)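 THP-1 human macrophages infected with S. aureus (postphagocytosis inoculum 1.5 × 10^6 to 3.0 × 10^6 CFU/mg cell protein), then incubated 24 h with increasing extracellular antibiotic concentrations. Change in log10 CFU/mg cell protein from the postphagocytosis inoculum, n = 3. Hill function fitted on log-transformed data. Low-concentration value (E0) and high-concentration value (Emax) are extrapolated. Where a pH is given, concentrations are expressed as multiples of the broth MIC at that pH.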

The test system of assay [2] is Staphylococcus aureus. Kind of assay: Antimicrobial activity against methicillin-susceptible Staphylococcus aureus ATCC 11632 infected in human THP-1 cells assessed as change in bacterial count after 24 hrs at pH 7.4. The settings on record: ATCC 11632, THP-1, 24 h. Format: functional, organism-based. The gist of the method: (§2)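 THP-1 macrophages infected as described previously, with a postphagocytosis inoculum of 1.5 × 10⁶ to 3.0 × 10⁶ CFU/mg cell protein. Cells were exposed 24 h to increasing extracellular antibiotic concentrations. Response is the change in log10 CFU/mg protein from the inoculum (n = 3), fitted to a Hill function. E0 and Emax were extrapolated to infinitely low and high concentrations. EC50 and static concentration (graphical interpolation) are expressed as multiples of the broth MIC at pH 5.5 or 7.4.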

Assay [3] deals with Staphylococcus aureus. Kind of assay: Antimicrobial activity against Panton-valentine leucocidin-positive community-acquired methicillin-resistant Staphylococcus aureus isolate MEH2225605 infected in human THP-1 cells assessed as bacterial count per mg of cell protein at high extracellular compound concentration after 24 hrs. Format: functional. The gist of the method:
as §1

Assay [4] deals with Staphylococcus aureus. The experiment in a line: Antimicrobial activity against methicillin-susceptible Staphylococcus aureus […] infected in human THP-1 cells assessed as change in bacterial count after 24 hrs at pH 5.5. The format is functional, organism-based. The settings on record: THP-1, 24 h. In a few lines:
as §2

Another assay has as its target T1, MecA (Staphylococcus aureus, UniProt Q7DHH4).
T1 sequence (Q7DHH4 whole entry): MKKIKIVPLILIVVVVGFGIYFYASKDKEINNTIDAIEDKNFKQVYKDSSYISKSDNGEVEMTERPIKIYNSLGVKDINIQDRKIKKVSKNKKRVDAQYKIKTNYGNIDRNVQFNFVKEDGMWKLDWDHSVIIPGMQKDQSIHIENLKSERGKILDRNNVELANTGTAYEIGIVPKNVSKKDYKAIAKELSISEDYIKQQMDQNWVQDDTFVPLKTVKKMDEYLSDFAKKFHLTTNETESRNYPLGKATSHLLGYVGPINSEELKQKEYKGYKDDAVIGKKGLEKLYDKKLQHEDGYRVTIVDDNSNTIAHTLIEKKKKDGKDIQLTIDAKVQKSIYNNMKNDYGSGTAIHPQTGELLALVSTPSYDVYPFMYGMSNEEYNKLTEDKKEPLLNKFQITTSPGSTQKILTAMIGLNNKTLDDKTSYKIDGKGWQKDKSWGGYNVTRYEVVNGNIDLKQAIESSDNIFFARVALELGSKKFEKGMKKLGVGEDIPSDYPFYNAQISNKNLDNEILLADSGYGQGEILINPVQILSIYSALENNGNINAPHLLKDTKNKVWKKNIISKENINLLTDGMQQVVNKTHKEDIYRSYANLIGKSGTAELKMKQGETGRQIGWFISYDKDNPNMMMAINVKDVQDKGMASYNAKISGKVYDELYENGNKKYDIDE
The experiment in a line: Binding affinity to Staphylococcus aureus ATCC […] PBP2a by Western blotting at pH 5.5 in presence of 100 uM Bocillin FL. In a few lines:
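Soluble truncated PBP 2a (ΔM1-Y23) was expressed in E. coli Rosetta 2(DE3) and purified. It was preincubated 25 min at 37°C with increasing cephalosporin concentrations, then 100 μM Bocillin FL was added for 25 min at 37°C at pH 5.5 or 7.4. Samples were run on SDS-PAGE and blotted with anti-bodipy antibody plus HRP secondary. Bands were detected by chemiluminescence and quantified by densitometry.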

Assay [5] has as its system Staphylococcus aureus. The experiment in a line: Antimicrobial activity against hospital-acquired methicillin-resistant Staphylococcus aureus ATCC 33591 infected in human THP-1 cells assessed as change in bacterial count after 24 hrs. Format: functional, organism-based. Particulars: ATCC 33591, THP-1, 24 h. In a few lines:
as §2

In assay [6] the test system is Staphylococcus aureus. The experiment in a line: Antimicrobial activity against Panton-valentine leucocidin-positive community-acquired methicillin-resistant Staphylococcus aureus NRS192 infected in human THP-1 cells assessed as bacterial count per mg of cell protein at high extracellular compound concentration after 24 hrs. The format is functional. The gist of the method:
as §1

Assay [7] concerns Staphylococcus aureus. The experiment in a line: Antimicrobial activity against Panton-valentine leucocidin-positive community-acquired methicillin-resistant Staphylococcus aureus N4042228 infected in human THP-1 cells assessed as bacterial count per mg of cell protein at high extracellular compound concentration after 24 hrs. The format is functional. In a few lines:
as §1

Assay [8] relates to Staphylococcus aureus. The experiment in a line: Antimicrobial activity against methicillin-susceptible Staphylococcus aureus ATCC 25923 infected in human keratinocytes assessed as change in bacterial count after 24 hrs. The format is functional, organism-based. The settings on record: ATCC 25923, 24 h. The gist of the method:
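Primary human skin keratinocytes were grown in defined keratinocyte serum-free medium and infected with S. aureus to 1.5 × 10^6 to 3.0 × 10^6 CFU/mg cell protein. Cells were exposed 24 h to increasing extracellular concentrations. Response was the log10 CFU change from the postphagocytosis inoculum, fitted by a Hill equation with slope 1. Cs is the concentration giving CFU equal to the original inoculum, found by graphical interpolation.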

Assay [9] deals with Staphylococcus aureus. The experiment in a line: Antimicrobial activity against Panton-valentine leucocidin-positive community-acquired methicillin-resistant Staphylococcus aureus NRS192 infected in human THP-1 cells assessed as change in bacterial count after 24 hrs at pH 5.5. The format is functional, organism-based. The settings on record: NRS192, THP-1, 24 h. The gist of the method: as §1

Assay [10] deals with Staphylococcus aureus. Kind of assay: Antimicrobial activity against Panton-valentine leucocidin-positive community-acquired methicillin-resistant Staphylococcus aureus NRS192 infected in human THP-1 cells assessed as bacterial count per mg of cell protein at low extracellular compound concentration after 24 hrs at pH 7.4. The settings on record: pooled result: one value given for 6 cell lines, strains, targets or settings. Format: functional. In a few lines:
as §1

For assay [11], the system named is Staphylococcus aureus. Kind of assay: Bacteriostatic activity against methicillin-susceptible Staphylococcus aureus ATCC 11632 infected in human THP-1 cells assessed as change in bacterial count after 24 hrs at pH 7.4. The format is functional. The gist of the method:
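Human THP-1 macrophage-like cells were infected with S. aureus to a postphagocytosis inoculum of 1.5 × 10^6 to 3.0 × 10^6 CFU/mg cell protein. Cells were then exposed 24 h to increasing extracellular antibiotic concentrations. Response was the log10 CFU change per mg protein from the postphagocytosis inoculum, n = 3. A Hill function was fitted on log-transformed axes. E0 and Emax were extrapolated to infinitely low and high concentrations. Cs was read by graphical interpolation. Concentrations were expressed as multiples of the broth MIC at pH 5.5 or pH 7.4.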

Assay [12] concerns Staphylococcus aureus. Kind of assay: Bacteriostatic activity against Panton-valentine leucocidin-positive community-acquired methicillin-resistant Staphylococcus aureus NRS192 infected in human THP-1 cells assessed as change in bacterial count after 24 hrs at pH 5.5. The format is functional. The gist of the method: as §2
Assay [13] concerns Staphylococcus aureus. The experiment in a line: Antimicrobial activity against methicillin-susceptible Staphylococcus aureus ATCC 11632 infected in human THP-1 cells assessed as bacterial count per mg of cell protein at high extracellular compound concentration after 24 hrs. Format: functional. The gist of the method:
as §2

The test system of assay [14] is Staphylococcus aureus. The experiment in a line: Antimicrobial activity against hospital-acquired methicillin-resistant Staphylococcus aureus ATCC 33591 infected in human THP-1 cells assessed as change in bacterial count after 24 hrs at pH 5.5. The format is functional, organism-based. Particulars: ATCC 33591, THP-1, 24 h. The gist of the method: as §2

On to `Nc1nc(/C(=N/O)C(=O)N[C@@H]2C(=O)N3C(C(=O)O)=C(/C=C4\CCN([C@@H]5CCNC5)C4=O)CS[C@H]23)ns1` [CEFTOBIPROLE], for which the log10cfu was 2.87 in the assay on Staphylococcus aureus [1]; -0.97 in the assay with Staphylococcus aureus [3]; -0.89 with Staphylococcus aureus [6]; -1.12 in the assay with Staphylococcus aureus [7]; 2.74 in the assay with Staphylococcus aureus [10]; -0.95 in the assay on Staphylococcus aureus [13]. Moreover, the EC50 was found to be 0.2 × MIC in the assay with Staphylococcus aureus [2]; 0.41 × MIC in the assay with Staphylococcus aureus [4]; 0.27 µg/mL (≈ 0.505 µM) in the assay with Staphylococcus aureus [5]; 0.35 µg/mL (≈ 0.655 µM) with Staphylococcus aureus [8]; 0.54 × MIC in the assay with Staphylococcus aureus [9]; 0.77 × MIC with Staphylococcus aureus [14]. Moreover, the IC50 on MecA came out at 1900 nM. In addition, the Activity with Staphylococcus aureus [11] was 0.6 × MIC; in the assay on Staphylococcus aureus [12], 1.45 × MIC.
